Experimental data taken from ChEMBL document CHEMBL1156627, “Ring expanded nucleoside analogues inhibit RNA helicase and intracellular human immunodeficiency virus type 1 replication” (J Med Chem, 2008).
Calls of active or inactive are those of the source. The calls are words filed in the database; no cut-off is given here.

How the values were obtained:
[1] = tested on: Human immunodeficiency virus 1; assay: Inhibition of macrophage tropic HIV1 AD8 replication in monocyte-derived macrophages p24 capsid protein level at 25 uM after 5 days by ELISA; format: functional, organism-based
Summary of the method: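 Elutriated blood monocytes cultured 5–7 days in RPMI-1640 with 10% pooled human AB serum and M-CSF to give macrophages. Infected on day 5 with 100,000 RT counts of HIV-1 AD8 (stock from HeLa transfection) and treated with compound. Supernatants collected every 3 days for p24 ELISA. Three repeats.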

[2] = biological target: ATP-dependent RNA helicase DDX3X (Homo sapiens) (UniProt O00571); assay: Inhibition of ATP dependent RNA unwinding activity of human RNA helicase DDX3
Summary of the method: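 Partially double-stranded RNA: 120-nt T3 transcript from KpnI-cut pBluescript hybridized (95 °C, 20 min) to complementary [α-32P]UTP-labelled T7 transcript from EcoRI-cut vector. Products resolved on 10% polyacrylamide gel, phosphorimaging.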

MT4 = assay: Cytotoxicity against human MT4 cells at 1 to 100 uM after 6 days by colorimetric assay relative to control; format: cell-based; conditions: mt4, 144 h
Summary of the method: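 MT4 cells (4 × 10^6 in 2 ml, RPMI + 10% FBS) incubated with 1, 10 or 100 µM compound over 6 days; half the medium replaced every 2 days with fresh drug-containing medium. At each harvest 100 µl suspension incubated 2 hrs with WST-8, absorbance at 450 nm, compared with untreated cells.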

[3] = tested on: Human immunodeficiency virus 1; assay: Antiviral activity against HIV1 transfected in human HeLa cells assessed as reduction of p55 viral protein synthesis at 25 uM; format: functional, organism-based
Summary of the method: (§1)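 HeLa cells transfected with 2µg pNL4-3 proviral clone; compound 25 µM added 3 hrs post-transfection. Lysates prepared 24 hrs later; viral proteins detected by Western blotting with anti-HIV-1 patient IgG (hyperimmune patient serum).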

[4] = tested on: Human immunodeficiency virus 1; assay: Inhibition of HIV1 replication in human MT4 cells assessed as p24 capsid protein level at 25 uM after 8 days by ELISA; format: functional, organism-based
Summary of the method: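 NL4-3 virus stock made by HeLa transfection, titred by RT assay. 4 × 10^6 MT4 cells (RPMI, 10% FBS) infected with 20,000 RT counts; compound added 4 hrs post infection. Half the medium replaced every 2 days with fresh medium holding the same compound level. Supernatants taken every 2 days over 8 days for p24 ELISA. Three repeats.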

[5] = tested on: Human immunodeficiency virus 1; assay: Inhibition of macrophage tropic HIV1 AD8 replication in monocyte-derived macrophages assessed as reduction in reverse transcriptase at 25 uM after 5 days by Western blotting; format: functional, organism-based
Summary of the method: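 Monocyte-derived macrophages from elutriated blood monocytes cultured 5–7 days in RPMI-1640 with 10% pooled human AB serum and M-CSF, then infected with 10^5 RT counts of M-tropic HIV-1 AD8 and treated with compound. Supernatants collected every 3 days for RT activity and p24 ELISA; three repeats.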

[6] = tested on: Human immunodeficiency virus 1; assay: Antiviral activity against HIV1 transfected in human HeLa cells assessed as reduction of p24 viral protein synthesis at 25 uM; format: functional, organism-based; summary of the method: as §1
[7] = tested on: Human immunodeficiency virus 1; assay: Inhibition of HIV1 replication in human MT4 cells assessed as reduction in reverse transcriptase production at 10 uM; format: functional, organism-based
Summary of the method: (§2)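 MT4 cells (4 × 10^6, RPMI + 10% FBS) infected with 20,000 RT counts of NL4-3 (HeLa-transfection stock); compound added 4 hrs post-infection. Half the medium replaced every 2 days with drug-containing medium; supernatants collected every 2 days up to day 8 and assayed for RT activity (also p24 ELISA). Three independent experiments.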

Mus musculus = assay: Toxicity in BALB/c mouse assessed as tissue necrosis at 0.2 to 200 uM, ip administered […] relative to control; format: organism-based; conditions: in vivo, 840 h
Summary of the method: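 BALB/c mice, 8–10 weeks old, groups of 4, injected intraperitoneally twice weekly for 4 weeks with boluses calculated to give body distributions of 0.2, 2, 20 and 200 µM. Controls received saline or DMSO. Mice monitored 5 weeks in total, tail-vein blood weekly, then necropsy and multi-organ histology.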

[8] = tested on: Human immunodeficiency virus 1; assay: Inhibition of HIV1 replication in human MT4 cells assessed as reduction in reverse transcriptase at 25 uM after 8 days by Western blotting; format: functional, organism-based; summary of the method: as §2

Chain of ATP-dependent RNA helicase DDX3X (Homo sapiens) (O00571 2-662 limits assumed): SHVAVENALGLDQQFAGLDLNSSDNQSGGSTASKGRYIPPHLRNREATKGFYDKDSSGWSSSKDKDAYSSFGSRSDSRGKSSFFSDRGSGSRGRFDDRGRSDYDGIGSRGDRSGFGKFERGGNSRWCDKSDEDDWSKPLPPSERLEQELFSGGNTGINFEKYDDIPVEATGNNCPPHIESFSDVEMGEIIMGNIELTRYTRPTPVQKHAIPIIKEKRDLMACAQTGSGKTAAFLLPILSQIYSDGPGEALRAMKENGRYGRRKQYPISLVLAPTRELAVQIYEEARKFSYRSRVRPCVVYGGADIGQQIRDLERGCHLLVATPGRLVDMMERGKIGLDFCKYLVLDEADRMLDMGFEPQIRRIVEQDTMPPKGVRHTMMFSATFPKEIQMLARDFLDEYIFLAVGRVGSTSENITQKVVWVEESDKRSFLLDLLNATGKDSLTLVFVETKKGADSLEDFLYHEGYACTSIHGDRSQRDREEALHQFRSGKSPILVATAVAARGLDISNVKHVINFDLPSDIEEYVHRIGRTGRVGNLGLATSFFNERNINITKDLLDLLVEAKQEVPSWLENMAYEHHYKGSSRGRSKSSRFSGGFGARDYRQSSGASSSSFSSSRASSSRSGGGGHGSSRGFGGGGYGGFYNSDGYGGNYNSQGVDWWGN

SMILES	Activity [1]	Activity [2]	Activity (MT4)	Activity [3]	Activity [4]	Activity [5]	Activity [6]	Activity [7]	Activity (Mus musculus)	Activity [8]
CCCCCCCCCCCCCCCCCCNc1nc(=O)c2ncn([C@@H]3O[C@H](CO)[C@@H](O)[C@H]3O)c2c(=O)[nH]1	Active	Active	Non-toxic	Active	Active	Active	Active	Active	Non-toxic	Active
CCCCCCCCCCCCCCCCCCNc1nc(=O)c2c(ncn2[C@@H]2C[C@@H](O)[C@H](CO)O2)c(=O)[nH]1	Active	Active	Non-toxic	Active	Active	Active	Active	Active	Non-toxic	Active
